CSC inhib = cancer stem cell inhibition | cancer stem cell-like cells viability, luminescence | inhibition, % at 7.5 µM | 1.1% of 300,000 active | AID 2717; in the data active means inhibition above about 75%; inconclusive means no clear call, values can overlap the other calls; tested in HMLE shEcad cells
Beta cell apopt = beta cell apoptosis inhibition | protection from apoptosis, % (test concentration not listed) | 0.8% of 300,000 active | INS-1E cytokine-induced death, ATP luminescence, 48 h; percent of positive-control rescue, neutral wells zero;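 active means Every replicate reaches about 75%, or at least half do and their mean reaches it too, limit read from the data; inconclusive means At least half of replicates reach the limit but their mean does not; inactive means Under half of replicates reach the limit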;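 further: 0% = cytokine-treated negative control wells and 100% = positive control rescue; higher means more ATP so stronger rescue from cytokine killing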
HIF activator = HIF pathway transcriptional activation. U2OS HRE-luciferase reporter, luminescence; normalized: DMSO 0%, desferrioxamine 100%. activation, % at 7.5 µM (by protocol). 0.32% of 300,000 active. AID 1910;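 active means mean activation of at least 10% of the iron chelator positive control signal, with at least half of replicates also reaching 10%; inconclusive means mean and replicate majority disagree about reaching 10%; inactive means mean and most replicates under 10%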
SKKanGAS inh = blocks kanamycin growth of S. pyogenes SKKanGAS strain; BacTiter-Glo, 6 h; inhibition, % at 7.5 µM; 1.3% of 300,000 active;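 active means mean replicate score, as percent of positive control median, at least 50; inconclusive means mean below 50 but one replicate at or above 50; inactive means mean and every replicate below 50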;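 further: strain carries kanamycin resistance gene driven by streptokinase promoter and grows in 40 µg/ml kanamycin; loss of luminescence reflects streptokinase promoter inhibition or plain growth inhibition; 0% = median of DMSO wells and 100% = positive control at its reference dose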
PfHsp90 yeast 2 = growth inhibition of yeast expressing Plasmodium Hsp90; 0.32% of 310,000 active; S. cerevisiae expressing PfHsp90, BacTiter-Glo ATP, 48 h; yeast lacking PDR1 and PDR3 efflux regulators; inhibition, % at 9.4 µM; AID 504621;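 active means every replicate shows inhibition above about 80%, whatever the replicate mean, limit read from the data; inconclusive means mean inhibition reaches the set limit but some replicate falls short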;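 further: 0% = DMSO neutral controls and 100% = 20 µM radicicol positive controls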
T cruzi repl = T. cruzi replication inhibition; T. cruzi beta-gal in NIH3T3, luminescence, 90 h; inhibition, % (no concentration beside the values); 1.4% of 300,000 active; AID 1885;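 active means mean inhibition across valid replicates above about 55%, limit read from the data; inconclusive means mean below that limit but half or more replicates reach it; inactive means mean below it, under half of replicates reach it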;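 further: signal also drops with host cell toxicity which is not excluded here; 0% = plate median of DMSO wells and 100% = zero luminescence signal; higher percent means less beta-gal luminescence so fewer parasites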
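Test system: β-gal T. cruzi (Tulahuen C4) inside NIH/3T3 cells / Quantity: 5,000 cells/well / Measured by: luminescence from GalScreen with 0.05% NP40, read after 60 min / Medium: DMEM plus 2% FBS / Measure: parasite load inhibition, % / Reagent: Tulahuen C4 trypomastigotes, 5000/well / Schedule: co-culture of at least 90 h after 3 h attachment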
The depositor's hits bear a star. An excerpt weighted towards active compounds, which were near 3.6% of everything screened.

Results for O=C(C1CCC(CNS(=O)(=O)c2ccccc2)CC1)N1CCOCC1 (stereo not drawn) ?
CSC inhib: -18.6; Beta cell apopt: -6.6; HIF activator: -0.5; SKKanGAS inh: -7.7; PfHsp90 yeast 2: 7.9; T cruzi repl: -6.5

What do the screens show for `CCOC(=O)c1cc(-c2ccc(OC(F)F)cc2)nc2c1c(=O)[nH]c(=O)n2C`?
CSC inhib: 18.0; Beta cell apopt: 2.0; HIF activator: -0.1; SKKanGAS inh: 99.7*; PfHsp90 yeast 2: -15.0; T cruzi repl: -7.6

Results for O=S(=O)(Nc1nccs1)c1ccc(Nc2nnc(-c3ccccc3)c3ccccc23)cc1 ?
CSC inhib: -7.7; Beta cell apopt: 2.3; HIF activator: 0.2; SKKanGAS inh: 103.2*; PfHsp90 yeast 2: -3.4; T cruzi repl: -4.9

Results for O=C(O)CSC1CC(=O)N(c2cccc(Cl)c2)C1=O (stereo not drawn) ?
CSC inhib: -9.8; Beta cell apopt: -2.2; HIF activator: -0.2; SKKanGAS inh: 8.0; T cruzi repl: -12.8

What do the screens show for `Cn1cc([N+](=O)[O-])c(C(=O)Nc2ccc(-c3nc4ccccc4o3)cc2)n1`?
CSC inhib: 103.8*; Beta cell apopt: -8.6; HIF activator: 4.0; PfHsp90 yeast 2: 10.4; T cruzi repl: 6.0

What do the screens show for `O=C(COc1ccccc1-c1ccccc1)N/N=C/c1ccncc1`?
CSC inhib: -12.3; Beta cell apopt: -5.1; HIF activator: -0.3; SKKanGAS inh: 3.2; PfHsp90 yeast 2: -8.7; T cruzi repl: 11.5

What do the screens show for `Cc1ccc2nc(NNC(=O)c3ccc4c(c3)OCCO4)sc2c1`?
CSC inhib: 15.1; HIF activator: 0.4; SKKanGAS inh: 3.2; PfHsp90 yeast 2: 14.2; T cruzi repl: -5.7

What do the screens show for `O=C(Nc1cccc(Cl)c1N1CCOCC1)c1ccco1`?
CSC inhib: 30.9; Beta cell apopt: -2.8; HIF activator: 0.3; SKKanGAS inh: 1.6; PfHsp90 yeast 2: -12.9; T cruzi repl: 7.1

How did O=C(c1cc(COc2ccc3ncccc3c2)on1)N1CCCCCC1 do in these assays?
CSC inhib: 14.9; Beta cell apopt: 90.7*; HIF activator: 1.2; SKKanGAS inh: 1.4; PfHsp90 yeast 2: 4.2; T cruzi repl: 31.1

How did Cc1ccc(-c2cc(N)nc(-c3ccccc3)c2)cc1 do in these assays?
CSC inhib: 37.4; Beta cell apopt: 2.5; HIF activator: -5.9; SKKanGAS inh: 0.2; PfHsp90 yeast 2: -0.3; T cruzi repl: 4.9

Results for O=C(COc1ccc(F)cc1Br)NCc1nnc2ccccn12 ?
CSC inhib: 12.8; Beta cell apopt: -0.9; PfHsp90 yeast 2: -14.6

How did Cc1ccc(N=Nc2ccc(O)c(/C=N\NC(=O)c3ccc(N)cc3)c2)cc1C do in these assays?
CSC inhib: 10.6; Beta cell apopt: 30.1; HIF activator: 10.7*; SKKanGAS inh: -0.2; PfHsp90 yeast 2: -5.1; T cruzi repl: 10.4

How did COC(=O)c1cc(C)nc2c1C(=O)C(=O)C=C2N1CCOCC1 do in these assays?
CSC inhib: 50.6; Beta cell apopt: 103.7*; HIF activator: -1.6; SKKanGAS inh: 45.2; PfHsp90 yeast 2: -4.6; T cruzi repl: 67.4*

How did Cc1cccc(/C=C2\Sc3ccc(C(=O)N4CCC(C)CC4)cc3N(C)C2=O)c1 do in these assays?
CSC inhib: 29.6; Beta cell apopt: 8.4; HIF activator: -0.1; SKKanGAS inh: 76.1*; PfHsp90 yeast 2: -29.8; T cruzi repl: 11.4

Results for Cn1c(=O)n(CC(=O)O)c(=O)c2c1nc1n2CCCN1Cc1ccccc1 ?
CSC inhib: -12.8; Beta cell apopt: 2.7; HIF activator: 0.0; SKKanGAS inh: -1.8; PfHsp90 yeast 2: -8.5; T cruzi repl: 5.1

Results for CCOC(=O)c1ccc(NC(=S)NN2CCN(C)CC2)cc1 ?
CSC inhib: -7.5; Beta cell apopt: 0.8; HIF activator: -0.1; SKKanGAS inh: -5.3; PfHsp90 yeast 2: -12.9; T cruzi repl: 57.5*

Results for COc1ccc(Cn2c(C3CCCCC3)nc3c(c(=O)c4ccccc4n3C)c2=O)cc1 ?
CSC inhib: 36.2; Beta cell apopt: 19.4; HIF activator: -0.5; SKKanGAS inh: 70.5*; T cruzi repl: inconclusive

What do the screens show for `Cc1ccccc1NC(=S)N(CCc1c(C)[nH]c2ccc(F)cc12)Cc1cccnc1`?
CSC inhib: -4.1; Beta cell apopt: -2.9; HIF activator: -0.1; SKKanGAS inh: 2.6; PfHsp90 yeast 2: 10.6; T cruzi repl: 51.4

How did CC(=O)Nc1ccc(Nc2cc(C(C)C)nc3c(-c4ccccc4)c(C)nn23)cc1 do in these assays?
CSC inhib: 84.1*; HIF activator: -0.6; SKKanGAS inh: 87.7*; PfHsp90 yeast 2: 107.8*; T cruzi repl: 67.6*

What do the screens show for `Cc1nn(-c2ccccc2)c(N)c1C(c1ccc(C(C)C)cc1)c1c(C)nn(-c2ccccc2)c1N`?
CSC inhib: -5.8; Beta cell apopt: 97.3*; HIF activator: -0.3; SKKanGAS inh: 16.9; PfHsp90 yeast 2: -21.2; T cruzi repl: 30.4

How did Cc1ccc(C)c2[nH]c(=O)c(CN(Cc3ccco3)C(=O)Nc3ccccc3)cc12 do in these assays?
CSC inhib: -6.0; Beta cell apopt: 5.4; HIF activator: -0.4; SKKanGAS inh: 5.4; PfHsp90 yeast 2: 22.5; T cruzi repl: 17.4

What do the screens show for `CCCCN(C(=O)C1CCCO1)c1c(N)n(CCC)c(=O)[nH]c1=O` (stereo not drawn)?
CSC inhib: -4.8; Beta cell apopt: -7.4

Results for O=C(NCCc1cn2ccccc2n1)c1ccccc1F ?
CSC inhib: 3.4; Beta cell apopt: -2.9; HIF activator: 0.2; SKKanGAS inh: -0.6; PfHsp90 yeast 2: 6.8; T cruzi repl: 2.5

What do the screens show for `CCOC(=O)c1c(C)[nH]c(C)c1C(=O)CSc1nc2ccccc2n1CC`?
CSC inhib: -11.0; Beta cell apopt: -0.2; HIF activator: -5.3; SKKanGAS inh: 0.8; PfHsp90 yeast 2: 21.8; T cruzi repl: -0.7

What do the screens show for `S=C(NCc1cccs1)Nc1cccc(Cl)c1`?
CSC inhib: 9.6; Beta cell apopt: -4.5; HIF activator: 0.5; SKKanGAS inh: 4.6; T cruzi repl: 8.0

How did CCN(CC)S(=O)(=O)c1cccc(NC(=O)CC2CCCC2)c1 do in these assays?
CSC inhib: -4.5; Beta cell apopt: 0.4; HIF activator: -0.6; SKKanGAS inh: -3.5; PfHsp90 yeast 2: -17.4; T cruzi repl: -6.1

Results for C/C(=C\c1ccccc1)C(=O)Nc1ccc(Cl)cn1 ?
CSC inhib: -6.5; Beta cell apopt: 0.8; HIF activator: 1.9; SKKanGAS inh: -2.6; PfHsp90 yeast 2: -7.4; T cruzi repl: -0.4

How did O=C(CSCC(=O)Nc1ccccc1)N/N=C/c1c(O)ccc2ccccc12 do in these assays?
CSC inhib: 57.6; Beta cell apopt: -11.0; HIF activator: 70.7*; SKKanGAS inh: 12.9; PfHsp90 yeast 2: -14.1; T cruzi repl: 13.9

How did O=C(N/N=C/c1ccc([N+](=O)[O-])s1)c1cccc(Br)c1 do in these assays?
CSC inhib: 15.6; Beta cell apopt: 60.2; HIF activator: -1.9; SKKanGAS inh: 3.5; PfHsp90 yeast 2: 34.7; T cruzi repl: 92.8*

Assay outcomes: PubChem BioAssay, Broad Institute
